According to PMC9979192 (Acta Pharmaceutica Sinica. B, 2022):
Where two headings read alike, the source gives them in different places.

Legend:
[1] = system: HCD mice; experiment: In vivo cholesterol efflux in HCD mice; set-up: species or system C57BL/6J mice; details: oral 30 mg/kg for 7 days
[2] = system: ApoE-/- mice; experiment: Western diet-induced atherosclerosis in ApoE-/- mice; assay type: in vivo, mouse; details: 24 weeks once daily oral
How it was run: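 Male ApoE−/− mice were started at 6–8 weeks on a high-fat, high-cholesterol diet for 23–24 weeks, with oral compound dosing. Whole aortas were stained with Sudan IV for plaque, and plasma hsCRP was measured. For hepatic cholesterol, liver lipid residue was resuspended in ethanol with 1% Triton X-100 and assayed with commercial kits.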

[3] = rat plasma; ref a previous study; cited from earlier work
[4] = human plasma; ref a previous study; cited from earlier work
[5] = mouse plasma; ref a previous study; cited from earlier work
[6] = system: primary hepatocytes; experiment: In vitro cholesterol efflux and Abcg5/8 expression; assay type: cell-based, mouse; details: 3H-cholesterol, 12 h; BA 50 μmol/L
How it was run: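 For Abcg5/Abcg8 mRNA, primary mouse hepatocytes were treated 24 h with 50 μmol/L test compound plus 15 μg/mL cholesterol in 420 μg/mL M-β-CD. For efflux, cells were loaded 12 h with 0.5 μCi/mL 3H-cholesterol plus cholesterol, washed, then given 12.5–50 μmol/L compound with 15 μg/mL cholesterol in serum-free medium for 12 h at 37 °C. 3H in medium and NaOH lysate was counted; T0901317 (1 μmol/L) served as positive control.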

[7] = system: hypercholesterolemia patients; details: at 12 weeks, with maximally tolerated statin therapy; cited from earlier work
[8] = monkey plasma; ref a previous study; cited from earlier work
[9] = system: golden hamsters; experiment: HFHC diet-induced hyperlipidemia in golden hamsters; assay type: in vivo, golden hamster; details: 2 weeks; 326E 15 and 30 mg/kg, BA 30 mg/kg; vs vehicle
[10] = system: mouse primary hepatocytes; experiment: In vitro de novo lipogenesis in primary hepatocytes; assay type: cell-based; details: 24 h treatment; compared with BA
How it was run: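 Hepatocytes came from 8–12-week male C57BL/6J mice by Percoll purification and were kept in Hepato ZYME-SFM with 2 mmol/L l-glutamine and antibiotics at 6 × 10^5 cells/well. Treated either 24 h with 0.1 μCi/well [1,2-14C]-acetate during the last 4 h, or 4 h with the label present. 14C in fatty acids and cholesterol was extracted and scintillation-counted, then normalized to DMSO; n = 3–4.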

[11] = system: primary mouse hepatocytes; experiment: Glucose output; assay type: cell-based; details: 6 h, pyruvate 2 mmol/L and lactate 20 mmol/L; compared to BA
How it was run: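 Primary hepatocytes from male C57BL/6J mice were treated with the test compound for 6 h in gluconeogenic medium with pyruvate (2 mmol/L) and lactate (20 mmol/L), with or without 4.0 mmol/L l-glutamine. Glucose output into the medium was measured and normalized to the DMSO group; n = 4.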

[12] = system: rhesus monkeys; experiment: Rhesus monkeys with spontaneous hyperlipidemia, efficacy and safety; assay type: in vivo, rhesus monkey; details: 2 weeks; 326E 20 mg/kg, atorvastatin 2.4 mg/kg

Structure (SMILES): CC(C)(CCCCCC(O)CCCCCC(C)(C)C(=O)O)C(=O)O [BA, Bempedoic acid]
- hepatic cholesterol content [1]: significantly reduced hepatic cholesterol content
- hepatic cholesterol content reduced compared to vehicle [2]: 37%
- aortic plaques reduced ([2]; 326E 15, 30, 60 mg/kg, BA 30 mg/kg): 33.4%
- in vitro plasma protein-binding rate [3]: 95%–98
- in vitro plasma protein-binding rate [4]: 95%–98
- in vitro plasma protein-binding rate [5]: 95%–98
- cholesterol efflux into the cell culture medium [6]: markedly promoted cholesterol efflux
- placebo-adjusted decrease from baseline in LDL-C [7]: 16.5%
- in vitro plasma protein-binding rate [8]: 95%–98
- body weight [9]: significantly decreased

Structure (SMILES): CC(C)(CCCCC=CCCCCCC(C)(C)C(=O)O)C(=O)O [326F]
- incorporation of [1,2-14C]-acetate into fatty acids and cholesterol [10]: dose-dependent lipogenesis inhibition
- cumulative glucose production [11]: reduced with a greater tendency

Structure (SMILES): CC(C)c1c(C(=O)Nc2ccccc2)c(-c2ccccc2)c(-c2ccc(F)cc2)n1CC[C@@H](O)C[C@@H](O)CC(=O)O [atorvastatin, Atorvastatin]
- body weight during treatment [12]: unchanged
